Reference: ChEMBL document CHEMBL1153999, “5,6-Diarylanthranilo-1,3-dinitriles as a new class of antihyperglycemic agents” (Bioorg Med Chem Lett, 2009)
In brackets after ≈: the same amount, converted by molar mass. Activity calls are given as the source filed them. No cut-off for these calls is given here.

What was measured:
[1] = target: Maltase-glucoamylase (Homo sapiens) (UniProt O43451); test: Inhibition of alpha-glucosidase at 100 uM
How it was run: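 Purified α-glucosidase (0.1 mg/mL) was assayed in 67 mM sodium phosphate (pH 6.8) with 1.0 mg/mL glutathione, 1 mL. The reaction was started with 3.0 mg/mL pNPG and followed at 405 nm every 30 s for 3 min.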

Glycogen phosphorylase [2] = test: Inhibition of glycogen phosphorylase at 100 uM
[3] = target: T1, Glucose-6-phosphatase catalytic subunit 1 (Homo sapiens) (UniProt P35575); test: Inhibition of glucose-6-phosphatase at 100 uM
T1 sequence (whole entry): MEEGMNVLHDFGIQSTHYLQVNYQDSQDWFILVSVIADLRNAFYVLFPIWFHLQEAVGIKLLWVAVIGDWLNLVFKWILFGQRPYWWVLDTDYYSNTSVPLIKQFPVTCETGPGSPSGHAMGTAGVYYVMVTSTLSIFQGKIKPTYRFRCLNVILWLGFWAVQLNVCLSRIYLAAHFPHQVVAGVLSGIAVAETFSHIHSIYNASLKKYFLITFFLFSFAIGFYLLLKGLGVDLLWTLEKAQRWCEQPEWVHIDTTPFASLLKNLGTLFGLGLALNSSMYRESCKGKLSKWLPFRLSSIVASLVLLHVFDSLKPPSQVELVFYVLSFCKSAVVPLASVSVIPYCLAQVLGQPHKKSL
How it was run: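 Compound was preincubated 10 min with glucose-6-phosphatase in 1.0 mL of 0.3 M citrate (pH 6.0), 28 mM EDTA, 14 mM NaF and 200 mM glucose-6-phosphate. The mixture was incubated 30 min at 37 °C and stopped with 10% TCA. Released Pi in the supernatant was measured by Taussky–Shorr; activity is µmol Pi/min/mg protein.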

[4] = target: T2, Tyrosine-protein phosphatase non-receptor type 1 (Homo sapiens) (UniProt P18031); test: Inhibition of PTP1B at 100 uM
T2 sequence (whole entry): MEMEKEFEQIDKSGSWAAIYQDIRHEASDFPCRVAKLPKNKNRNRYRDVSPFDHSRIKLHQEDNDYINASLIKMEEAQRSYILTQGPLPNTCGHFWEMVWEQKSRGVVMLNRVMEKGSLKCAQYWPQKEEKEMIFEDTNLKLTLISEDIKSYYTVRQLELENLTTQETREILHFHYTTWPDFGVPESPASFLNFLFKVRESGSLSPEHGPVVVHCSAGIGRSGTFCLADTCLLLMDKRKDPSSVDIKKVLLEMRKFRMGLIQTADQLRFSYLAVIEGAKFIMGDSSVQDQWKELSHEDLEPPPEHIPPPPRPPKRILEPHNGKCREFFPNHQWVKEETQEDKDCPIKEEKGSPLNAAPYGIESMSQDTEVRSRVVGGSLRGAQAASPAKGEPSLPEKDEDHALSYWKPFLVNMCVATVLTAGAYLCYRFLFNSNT
How it was run: (§1)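 The PTP-1B assay used 10 mM pNPP in 50 mM HEPES (pH 7.0) with 1 mM DTT and 2 mM EDTA, 1.0 mL, 37 °C for 30 min. It was stopped with 0.1 N NaOH and read at 410 nm. p-Nitrophenolate was calculated with ε 1.78 × 10⁴ M⁻¹ cm⁻¹. Sodium vanadate was the reference.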

Rattus norvegicus [5] = test: Antihyperglycemic activity in Sprague-Dawley rat assessed as inhibition of streptozotocin-induced increase in blood glucose level at 100 mg/kg, po after 24 hrs; type: functional; parameters: scale not given: the % may be the effect or the level left
How it was run: (§2)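 Overnight-fasted male Sprague–Dawley rats were made diabetic with streptozotocin 60 mg/kg ip in 100 mM citrate (pH 4.5). Rats with glucose >10 mM at 48 h and a baseline of 140–270 mg/dL were used, 5 per group. Test suspension or 1% gum acacia vehicle was given orally, then sucrose 2.5 g/kg orally 30 min later. Glucose was read at 30–1440 min; % activity is from AUC versus vehicle (Dunnett test).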

Rattus norvegicus [6] = test: Antihyperglycemic activity in Sprague-Dawley rat assessed as inhibition of streptozotocin-induced increase in blood glucose level at 100 mg/kg, po after 5 hrs; type: functional; parameters: scale not given: the % may be the effect or the level left; how it was run: as §2
Rattus norvegicus [7] = test: Toxicity in Sprague-Dawley rat up to 250 mg/kg, po; type: organism-based; parameters: dose 250 mg/kg, route oral; details: in vivo
[8] = Solubility in triple distilled water; type: physicochemical
[9] = target: T3, Tyrosine-protein phosphatase non-receptor type 1 (Homo sapiens, UniProt P18031); test: Inhibition of PTP1B; how it was run: as §1
T3 sequence (P18031 whole entry): T2 sequence (whole entry)

Glycogen phosphorylase [10] = test: Inhibition of glycogen phosphorylase

Maltase-glucoamylase (Homo sapiens), sequence (O43451 whole entry, looked up): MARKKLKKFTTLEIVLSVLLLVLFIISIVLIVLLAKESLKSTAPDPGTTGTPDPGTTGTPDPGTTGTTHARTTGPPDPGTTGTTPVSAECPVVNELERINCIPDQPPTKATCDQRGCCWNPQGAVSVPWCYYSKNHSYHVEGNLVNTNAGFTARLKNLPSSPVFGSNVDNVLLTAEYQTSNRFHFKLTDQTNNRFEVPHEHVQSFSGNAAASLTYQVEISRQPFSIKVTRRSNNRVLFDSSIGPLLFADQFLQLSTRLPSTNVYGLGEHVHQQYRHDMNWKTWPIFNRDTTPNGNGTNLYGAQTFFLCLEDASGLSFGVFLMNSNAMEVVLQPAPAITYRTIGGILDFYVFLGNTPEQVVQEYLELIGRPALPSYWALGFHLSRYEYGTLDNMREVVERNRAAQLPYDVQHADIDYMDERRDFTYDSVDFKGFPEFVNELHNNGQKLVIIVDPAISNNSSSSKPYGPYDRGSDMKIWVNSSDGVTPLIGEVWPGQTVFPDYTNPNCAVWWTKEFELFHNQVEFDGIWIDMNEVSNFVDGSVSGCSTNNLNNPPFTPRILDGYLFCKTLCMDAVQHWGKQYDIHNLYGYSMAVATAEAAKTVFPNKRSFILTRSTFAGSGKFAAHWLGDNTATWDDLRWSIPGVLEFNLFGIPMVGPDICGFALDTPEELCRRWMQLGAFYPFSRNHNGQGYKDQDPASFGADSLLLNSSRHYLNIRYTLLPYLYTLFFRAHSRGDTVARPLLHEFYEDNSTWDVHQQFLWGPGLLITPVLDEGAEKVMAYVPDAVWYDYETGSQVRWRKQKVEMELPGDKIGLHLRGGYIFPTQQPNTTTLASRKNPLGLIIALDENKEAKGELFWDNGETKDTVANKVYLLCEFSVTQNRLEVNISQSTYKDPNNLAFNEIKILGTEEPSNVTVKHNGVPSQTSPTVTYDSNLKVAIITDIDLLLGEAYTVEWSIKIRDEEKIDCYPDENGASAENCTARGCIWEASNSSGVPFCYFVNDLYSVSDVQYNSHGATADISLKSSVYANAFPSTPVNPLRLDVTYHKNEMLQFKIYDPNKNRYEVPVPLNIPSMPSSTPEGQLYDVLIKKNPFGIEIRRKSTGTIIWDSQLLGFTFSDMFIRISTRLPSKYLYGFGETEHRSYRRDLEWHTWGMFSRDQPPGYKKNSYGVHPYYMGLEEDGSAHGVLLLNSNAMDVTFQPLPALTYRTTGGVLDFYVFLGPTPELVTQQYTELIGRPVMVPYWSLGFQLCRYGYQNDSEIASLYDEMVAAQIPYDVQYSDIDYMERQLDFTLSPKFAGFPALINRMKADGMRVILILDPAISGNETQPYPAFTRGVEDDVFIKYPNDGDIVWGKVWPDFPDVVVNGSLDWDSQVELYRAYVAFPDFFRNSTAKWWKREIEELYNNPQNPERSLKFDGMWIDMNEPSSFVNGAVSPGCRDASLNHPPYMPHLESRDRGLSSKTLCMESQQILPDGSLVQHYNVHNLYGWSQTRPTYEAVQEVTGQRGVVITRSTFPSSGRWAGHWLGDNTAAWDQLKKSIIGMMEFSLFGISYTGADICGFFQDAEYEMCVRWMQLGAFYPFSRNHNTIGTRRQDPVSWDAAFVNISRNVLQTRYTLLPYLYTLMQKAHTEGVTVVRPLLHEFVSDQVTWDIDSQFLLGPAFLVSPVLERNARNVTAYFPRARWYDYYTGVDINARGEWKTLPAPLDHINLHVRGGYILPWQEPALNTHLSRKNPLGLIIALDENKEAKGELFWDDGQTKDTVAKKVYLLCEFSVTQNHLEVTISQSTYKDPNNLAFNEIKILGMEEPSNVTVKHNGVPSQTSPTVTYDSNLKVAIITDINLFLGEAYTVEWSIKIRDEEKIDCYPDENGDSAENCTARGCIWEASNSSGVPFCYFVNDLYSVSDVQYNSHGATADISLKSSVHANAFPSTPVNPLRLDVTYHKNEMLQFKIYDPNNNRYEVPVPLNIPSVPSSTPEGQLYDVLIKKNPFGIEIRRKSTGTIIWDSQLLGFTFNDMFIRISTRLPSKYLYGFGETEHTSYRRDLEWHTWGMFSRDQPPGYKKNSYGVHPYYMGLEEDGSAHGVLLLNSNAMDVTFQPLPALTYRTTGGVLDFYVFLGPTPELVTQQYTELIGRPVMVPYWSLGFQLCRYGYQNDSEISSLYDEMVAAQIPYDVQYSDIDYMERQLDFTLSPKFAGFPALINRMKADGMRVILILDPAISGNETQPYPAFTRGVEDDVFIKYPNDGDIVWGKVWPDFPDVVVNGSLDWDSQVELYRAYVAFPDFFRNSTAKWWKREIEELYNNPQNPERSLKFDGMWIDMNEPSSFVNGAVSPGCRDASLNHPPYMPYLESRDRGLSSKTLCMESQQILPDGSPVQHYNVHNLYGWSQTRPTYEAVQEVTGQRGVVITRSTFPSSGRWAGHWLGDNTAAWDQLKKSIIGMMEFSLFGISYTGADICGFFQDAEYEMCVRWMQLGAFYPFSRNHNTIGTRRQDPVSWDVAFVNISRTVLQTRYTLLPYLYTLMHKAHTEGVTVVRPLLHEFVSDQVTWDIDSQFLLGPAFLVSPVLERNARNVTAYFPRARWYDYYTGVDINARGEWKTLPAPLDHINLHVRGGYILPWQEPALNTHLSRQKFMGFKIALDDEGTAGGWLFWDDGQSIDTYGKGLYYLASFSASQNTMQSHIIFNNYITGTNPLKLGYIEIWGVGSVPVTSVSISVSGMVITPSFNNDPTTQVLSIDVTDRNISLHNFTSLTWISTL

| SMILES | inhibition [1] | inhibition (Glycogen phosphorylase [2]) | inhibition [3] [%] | inhibition [4] | Activity (Rattus norvegicus [5]) [%] | Activity (Rattus norvegicus [6]) [%] | Activity (Rattus norvegicus [7]) | solubility [8] [µg/mL] | IC50 [9] [µM] | IC50 (Glycogen phosphorylase [10]) [µM] |
| --- | --- | --- | --- | --- | --- | --- | --- | --- | --- | --- |
| COc1ccc(-c2c(C)c(SC)c(C#N)c(N)c2C#N)cc1 | 17.3% | 37.5% | 12.3 | 0% |  |  |  |  |  |  |
| CSc1c(C)c(-c2ccccc2)c(C#N)c(N)c1C#N | 6.7% | 45% | 0.96 | inactive |  |  |  |  |  |  |
| Cc1c(-c2ccccc2)c(C#N)c(N)c(C#N)c1N1CCC(C)CC1 |  | 2.3% | 10.9 | inactive |  |  |  |  |  |  |
| CN(C)C(=N)NC(=N)N [METFORMIN] |  |  |  |  | 21.9 | 20.9 |  |  |  |  |
| COc1ccc(-c2c(C)c(C#N)c(N)c(C#N)c2SC)c(OC)c1 | 10.5% | 50% | 0.08 | 25.6% |  |  |  |  |  |  |
| COc1ccc(-c2c(C)c(N3CCCCC3)c(C#N)c(N)c2C#N)cc1 |  | 15.7% | 33.3 | inactive |  |  |  |  |  |  |
| CSc1c(C#N)c(N)c(C#N)c(Cc2ccccc2)c1-c1ccccc1 |  | 11.6% | 24.5 |  |  |  |  |  |  |  |
| CSc1c(C#N)c(N)c(C#N)c(-c2ccccc2)c1-c1ccccc1 | 10.5% | inactive | 7.4 | 81.6% | 28.1 | 24.1 | Non-toxic | 0.13 (≈ 0.381 µM) | 58 |  |
| CSc1c(C#N)c(N)c(C#N)c(C)c1-c1ccc(C(F)(F)F)cc1 | 22.1% | 55% | 14.4 | 58.5% |  |  |  |  |  |  |
| COc1ccc(-c2c(C#N)c(N)c(C#N)c(SC)c2-c2ccc(OC)c(OC)c2)cc1 | 25.9% | 13.8% | 0.3 | 30.7% |  |  |  |  |  |  |
| COc1ccc(-c2c(C#N)c(N)c(C#N)c(SC)c2-c2ccc(F)cc2)c(OC)c1 | 11.5% | 74.3% | 1.9 | 28.2% |  |  |  |  |  | 79 |
| COc1ccc(-c2c(C)c(C#N)c(N)c(C#N)c2SC)cc1OC | 6.7% | 10% | 6.1 | 0% |  |  |  |  |  |  |
| CSc1c(C#N)c(N)c(C#N)c(C)c1-c1ccccc1F | inactive | 20% | 8.2 | 40.2% |  |  |  |  |  |  |
| CSc1c(C)c(-c2ccc(Cl)cc2)c(C#N)c(N)c1C#N | 6.7% | 12.5% | 19.3 | 7.3% |  |  |  |  |  |  |
| COc1ccc(-c2c(C#N)c(N)c(C#N)c(SC)c2-c2ccccc2)cc1 | 5.7% | 37.9% | 6.8 | 61.5% | 36.9 | 26.5 | Non-toxic |  | 86 |  |
| COc1ccc(-c2c(C#N)c(N)c(C#N)c(SC)c2-c2ccc(OC)cc2)cc1 | 14.4% | 6.9% | 5.5 | 76.9% | 17.6 | 17.5 | Non-toxic |  | 72 |  |
| CSc1c(C#N)c(N)c(C#N)c(C)c1-c1ccc(F)cc1 | 17.3% | 5% | 41.8 | 3.6% |  |  |  |  |  |  |
| COc1ccc(-c2c(C#N)c(N)c(C#N)c(SC)c2-c2ccc(F)cc2)cc1 | 13.4% | inactive | 5.5 | 48.8% | 25.2 | 22.1 |  |  |  |  |
| Cc1c(-c2ccccc2)c(C#N)c(N)c(C#N)c1N1CCCCC1 |  | 4.7% | 38.2 | 31.1% |  |  |  |  |  |  |
